The subject of assay [1] is MCF7. The experiment in a line: In vitro Anti Neoplastic Activity against Human Breast adenocarcinoma MCF-7 Cell lines. The format is functional, cell-based. The essentials:
(§1)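 SRB growth assay. Cell lines were grown as monolayers in RPMI-1640 with 5% FCS, 5% NuSerum IV, 20 mM HEPES and 2 mM glutamine, and seeded at 400–1200 cells/well. They attached for 15–18 h before drug. Ten concentrations over 5 logs were tested, with final DMSO ≤0.25%. Exposure was 72 h at 37 °C. Cells were TCA-fixed, stained with sulforhodamine B and read at OD 570 nm. IC50 is 50% growth inhibition.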

For assay [2], the system named is HT-29. The experiment in a line: In vitro Anti Neoplastic Activity in Human Colon adenocarcinoma HT-29 Cell lines. The format is functional, cell-based. The essentials:
as §1

Assay [3] has as its system A121. Description: In vitro Anti Neoplastic Activity against Human ovarian carcinoma A121 Cell lines. Type of assay: functional, cell-based. The essentials:
as §1

Assay [4] deals with Trypanosoma brucei rhodesiense. The experiment in a line: In vitro anti trypanosomal activity against Trypanosomal 243 As 10e-3 (KETRI)strain. Type of assay: functional, organism-based.
For assay [5], the system named is Trypanosoma brucei rhodesiense. Description: In vitro anti trypanosomal activity against Trypanosomal 269 (KETRI)strain. The format is functional, organism-based.
Assay [6] has as its system Trypanosoma brucei brucei. The experiment in a line: In vitro anti trypanosomal activity against Trypanosomal 110 (EATRO)strain. Type of assay: functional, organism-based.
Assay [7] concerns Trypanosoma brucei rhodesiense. The experiment in a line: In vitro anti trypanosomal activity against Trypanosomal 243 (KETRI)strain. The format is functional, organism-based.
The test system of assay [8] is A549. Description: In vitro Anti Neoplastic Activity against Human non small cell lung carcinoma A549 Cell lines. The format is functional, cell-based. The essentials: as §1
Assay [9] deals with MCF7. The experiment in a line: In vitro Anti Neoplastic Activity against Adriamycin resistant Human Breast adenocarcinoma MCF7-Adr Cell lines. The format is functional, cell-based. The essentials: as §1
Assay [10] relates to L1210. The experiment in a line: In vitro inhibition of AdoMetDC derived from L1210 Murine Leukemia Cells at a dose of 100 uM. Type of assay: functional. The settings on record: Mus musculus.
In assay [11] the test system is L1210. Description: In vitro Anti Neoplastic Activity against L1210 murine leukemia Cell lines. The format is functional, cell-based. The settings on record: Mus musculus. In a few lines: as §1
Assay [12] relates to A549. Description: In vitro Antineoplastic Activity against Human non small cell lung carcinoma A549 Cell lines. Type of assay: functional, cell-based.
The subject of assay [13] is HT-29. The experiment in a line: In vitro Antineoplastic Activity in Human Colon adenocarcinoma HT-29 Cell lines. Type of assay: functional, cell-based. The essentials:
as §1

The test system of assay [14] is A121. The experiment in a line: In vitro Antineoplastic Activity against Human ovarian carcinoma A121 Cell lines. The format is functional, cell-based.
Assay [15] deals with Trypanosoma brucei rhodesiense. The experiment in a line: In vitro antitrypanosomal activity against Trypanosomal 243 (KETRI)strain at a dose of 100 uM. The format is functional.
Assay [16] concerns Trypanosoma brucei brucei. The experiment in a line: In vitro antitrypanosomal activity against Trypanosomal 110 (EATRO)strain at a dose of 100 uM. The format is functional.
Assay [17] relates to CCRF-CEM. Description: Concentration that causes morphological changes in noninfected CEM-SS cells. The settings on record: Homo sapiens, read-out: TC50 (the source's name). Type of assay: functional.
Assay [18] concerns Human immunodeficiency virus 1. The experiment in a line: In Vitro Anti-HIV activity of the compound. The settings on record: read-out: ED50 (the source's name). The format is functional.
In assay [19] the test system is MCF7. The experiment in a line: In vitro Antineoplastic Activity against Adriamycin resistant Human Breast adenocarcinoma MCF7-Adr Cell lines. Type of assay: functional, cell-based.
Assay [20] concerns MCF7. Description: In vitro Neoplastic Anti Activity against Human Breast adenocarcinoma MCF-7 Cell lines. The format is functional, cell-based.
In assay [21] the test system is HT-29. The experiment in a line: In vitro Neoplastic Anti Activity in Human Colon adenocarcinoma HT-29 Cell lines. Type of assay: functional, cell-based.
For assay [22], the system named is L1210. Description: In vitro inhibition of AdoMetDC derived from L1210 Murine Leukemia Cells. Type of assay: functional. The settings on record: Mus musculus, read-out: ID50 (the source's name).
Assay [23] deals with Mus musculus. The experiment in a line: Ratio of number of mice cured to that of total treated with the compound at 100 mg/kg for 7 days. Type of assay: functional.
Assay [24] deals with Mus musculus. The experiment in a line: Ratio of number of mice cured to that of total treated with the compound at 10 mg/kg for 3 days. Type of assay: functional.
The test system of assay [25] is Mus musculus. Description: Ratio of number of mice cured to that of total treated with the compound at 25 mg/kg for 3 days. The format is functional.
Assay [26] has as its system Mus musculus. The experiment in a line: Ratio of number of mice cured to that of total treated with the compound at 25 mg/kg for 7 days. Type of assay: functional.
In assay [27] the test system is Mus musculus. The experiment in a line: Ratio of number of mice cured to that of total treated with the compound at 50 mg/kg for 3 days. The format is functional.
Assay [28] concerns Mus musculus. The experiment in a line: Ratio of number of mice cured to that of total treated with the compound at 50 mg/kg for 7 days. The format is functional.
The subject of assay [29] is Trypanosoma brucei rhodesiense. The experiment in a line: In vitro antitrypanosomal activity against Trypanosomal 243 As 10e-3 (KETRI)strain. The format is functional, organism-based.
Assay [30] concerns Trypanosoma brucei rhodesiense. Description: In vitro antitrypanosomal activity against Trypanosomal 269 (KETRI)strain. The format is functional, organism-based.
For assay [31], the system named is Trypanosoma brucei brucei. Description: In vitro antitrypanosomal activity against Trypanosomal 110 (EATRO)strain. The format is functional, organism-based.
For assay [32], the system named is Trypanosoma brucei rhodesiense. The experiment in a line: In vitro antitrypanosomal activity against Trypanosomal 243 (KETRI)strain. The format is functional, organism-based.
Assay [33] relates to Trypanosoma brucei brucei. The experiment in a line: Mean survival days against T.b. peritoneal administration at 10 mg/kg for 3 days. Type of assay: functional.
Assay [34] deals with Trypanosoma brucei brucei. Description: Mean survival days against T.b. peritoneal administration at 25 mg/kg for 3 days. The format is functional.
In assay [35] the test system is Trypanosoma brucei brucei. Description: Mean survival days against T.b. peritoneal administration at 50 mg/kg for 3 days. Type of assay: functional.
The test system of assay [36] is Trypanosoma brucei rhodesiense. The experiment in a line: Mean survival days against T.b. rhodesiense KETRI 243 tested in mice after intra peritoneal administration at 100 mg/kg for 7 days. The format is functional.
Assay [37] concerns Trypanosoma brucei rhodesiense. The experiment in a line: Mean survival days against T.b. rhodesiense KETRI 243 tested in mice after intra peritoneal administration at 25 mg/kg for 7 days. The format is functional.
For assay [38], the system named is Trypanosoma brucei rhodesiense. The experiment in a line: Mean survival days against T.b. rhodesiense KETRI 243 tested in mice after intra peritoneal administration at 50 mg/kg for 7 days. The format is functional.
Assay [39] can be described thus: Differential selectivity as the ratio of TC50 value to that of EC50 value. The format is functional. The essentials: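 Syncytial plaque assay: log-phase CEM-SS cells were PBS-washed and plated at 50 000 per well in serum-free RPMI-1640 on poly-L-lysine-coated wells (30 min, 37 °C). They were inoculated with HIV-1 (60–90 PFU) for 120 min, then overlaid with compound in growth medium (2-fold dilutions, 0.00015–20 μM). A second overlay followed on day 3, with 5 days total. EC50 is 50% inhibition of plaque formation. TC50 is morphological change in noninfected CEM-SS cells.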

Assay [40] deals with L1210. The experiment in a line: In Vitro inhibition of L1210 Murine Leukemia Cells by the compound at a dose of 100 uM. Type of assay: functional. The conditions noted are these: Mus musculus.
For assay [41], the system named is Trypanosoma brucei rhodesiense. Description: In Vitro inhibition of Trypanosomal 243 (KETRI)strain by the compound at a dose of 100 uM. The format is functional.

As usually defined, the inhibition is how much of the control response was suppressed.

For the molecule `CC(=O)OCC(CN(C)C/C=C\CN)OC(COC(C)=O)n1cnc2c(N)ncnc21` (stereo not given), the IC50 was greater than 100 µM in assay [1]; greater than 100 µM in assay [2]; greater than 100 µM in assay [3]; 2.9 µM in [4]; 3.8 µM in assay [5]; 1.8 µM in assay [6]. Besides, the IC50 was 4.6 µM in assay [7], greater than 100 µM in assay [8] and greater than 100 µM in assay [9].
For `CN(C/C=C\CN)CC(CO)OC(CO)n1cnc2c(N)ncnc21` (stereo not given), the IC50 in assay [1] was 63 µM; in assay [2] it was 112 µM; in assay [3], 41 µM; in [11], greater than 600 µM; in assay [6], 16 µM; in [7], 15 µM. The IC50 in assay [8] was greater than 100 µM; in assay [9], 78 µM. Besides, the inhibition at 100 µM in assay [10] turned out to be 27%.
As to `CNC[C@H]1OC(n2cnc3c(N)ncnc32)[C@H](O)[C@@H]1O` (stereo not given in full), the IC50 in assay [1] was greater than 100 µM; in assay [12], greater than 100 µM; in assay [13] it was greater than 100 µM; in assay [14] it was greater than 100 µM; in assay [11] it was greater than 600 µM; in [9], greater than 100 µM. Further, the inhibition at 100 µM in assay [15] is 26%; in assay [16] it was 44%.
For the molecule `CN(C/C=C\CN)C[C@H]1O[C@@H](n2cnc3c(N)ncnc32)[C@H](O)[C@@H]1O`, the CC50 in assay [17] was less than 6.25 µM. Also, the EC50 in assay [18] was found to be 0.93 µM. Moreover, the IC50 was 200 µM in [19]; greater than 100 µM in [20]; 3 µM in assay [12]; greater than 100 µM in assay [21]; greater than 100 µM in [14]; 0.078 µM in assay [22]. Moreover, the IC50 amounted to 0.1 µM in assay [29], 0.22 µM in assay [30], 0.1 µM in [31] and 0.04 µM in [32]. Also, the No. cured/total in [23] is 4; in [24], 4; in [25], 5; in [26], 2; in assay [27] it was 5; in assay [28], 2. Besides, the MSD is 12 days in [33]; greater than 34 days in assay [34]; greater than 34 days in assay [35]; 32 days in assay [36]; 31 days in assay [37]; 31.3 days in assay [38]. For the same molecule, the Selectivity in assay [39] worked out at 6.7.
With `CN(Cc1ccccc1CN)C[C@H]1OC(n2cnc3c(N)ncnc32)[C@H](O)[C@@H]1O` (stereo not given in full), the results for the inhibition at 100 µM in assay [40] and in assay [41] were 41% and 42%, respectively. The IC50 is greater than 600 µM in assay [11] and 14 µM in [6].

(Values after ChEMBL document CHEMBL1135645, “Synthesis and evaluation of analogues of 5'-([(Z)-4-amino-2-butenyl]methylamino)-5'-deoxyadenosine as inhibitors of tumor cell growth, trypanosomal growth, and HIV-1 infectivity” (J Med Chem, 2002).)
